We go through 12 molecules from PubChem BioAssay AID504677 (The Scripps Research Institute Molecular Screening Center, 2011).

The test system of this assay is E. coli V3065 expressing H. pylori AddAB, T4 phage, OD growth. Put plainly: AddAB helicase-nuclease blockers, potency curves – absorbance, E. coli V3065, T4 phage, powder samples, late-stage follow-up (AID 504677). The procedure, abridged: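 System: addAB+ E. coli strain V3065; Dosing: threefold dilution series from nominal top dose 118.6 µM; Schedule: 60 min pre-incubation, 18 h at 37 °C; Measured by: OD600 absorbance; Evaluation: IC50 from fitted % inhibition curve; Controls: ciprofloxacin wells as high control, DMSO wells as low control; Replicates: triplicate.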

The source made the active and inactive calls.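 Rule for the calls: active = compounds with IC50 half-inhibiting concentration of 10 µM or lower; inactive = IC50 above 10 µM.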 A value given as a limit tells only on which side of the number the result lay.

In general, IC50 refers to the point on the concentration scale where inhibition reaches its midpoint.

As to `CC(=O)Nc1ccc2nc(NC(=O)c3ccc([N+](=O)[O-])o3)sc2c1`, the IC50 was > 119 µM (inactive).

On to `Cc1ccc2nc(/C(C#N)=C\c3ccc([N+](=O)[O-])o3)[nH]c2c1`, for which the IC50 is 9.42 µM.

Turning to `CCn1cc(C(=O)O)c(=O)c2cnc(N3CCN(C(=S)Nc4ccccc4C(F)(F)F)CC3)nc21`, the IC50 was 35.5 µM (inactive). The same measure for `O=C(NCc1cccnc1)c1ccc([N+](=O)[O-])o1`: 18.9 µM (inactive); for `O=C(Nc1cccc(NC(=O)c2ccccc2Cl)c1)c1ccc([N+](=O)[O-])o1`: > 13.2 µM (inactive). For `Cc1cccnc1NC(=O)c1ccc([N+](=O)[O-])o1` the value was 19.6 µM (inactive); for `NC(=O)c1ccsc1NC(=O)COC(=O)c1ccc([N+](=O)[O-])o1`, 5.83 µM. For `C=CCn1c(Sc2ncc([N+](=O)[O-])s2)n[nH]c1=O` the value was 14.8 µM (inactive); for `N#Cc1c(NC(=O)c2ccc([N+](=O)[O-])o2)sc2c1CCC2`, 17.8 µM (inactive). As for `O=C(OCC(=O)c1cccs1)c1ccc([N+](=O)[O-])o1`, the IC50 was 53.3 µM (inactive).

As to `O=C(Nc1ccc(N2CCOCC2)cc1)c1ccc([N+](=O)[O-])o1`, the IC50 was 11.8 µM (inactive). Turning to `O=C(Nc1ncccn1)c1ccc([N+](=O)[O-])o1`, the IC50 is 7.54 µM.
